Experiments:
[1] = Dissociation constant, pKa2 of the compound by potentiometric titration assay; assay type: physicochemical
[2] = Volume of distribution at steady state in Wistar rat at 3 mg/kg, po or 1 mg/kg, iv by LC-MS/MS analysis; assay type: ADME, organism-based; settings: Wistar, in vivo, read-out: Vdss
Outline: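 Fasted male Wistar rats were dosed orally and intravenously, with water for injection as the vehicle for both routes, at dosing volumes of 10 mL/kg p.o. and 2 mL/kg i.v.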

PBL = test: Clastogenic activity in human peripheral blood lymphocytes by chromosomal aberration test; assay type: toxicity, cell-based
[3] = Metabolic stability in dog liver microsomes in presence of NADPH after 30 mins by LC-MS/MS analysis; assay type: ADME, Canis lupus familiaris, Microsome; settings: read-out: Stability
[4] = Toxicity in dog assessed as effect on body weight at 10 to 25 mg/kg, po; assay type: organism-based, Canis lupus familiaris; settings: in vivo
Outline: (§1)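 Male dogs received oral doses of 10, 18 and 25 mg/kg. Body weight, body temperature, blood pressure, heart rate and ECG were monitored.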

[5] = Metabolic stability in human hepatocytes after 30 mins by LC-MS/MS analysis; assay type: ADME, cell-based, Hepatocyte; settings: read-out: Stability
[6] = AUCt in Beagle dog at 3 mg/kg, po by LC-MS/MS analysis; assay type: ADME, organism-based, Canis lupus familiaris; settings: in vivo
[7] = Toxicity in dog assessed as effect on blood pressure at 10 to 25 mg/kg, po; assay type: organism-based, Canis lupus familiaris; settings: in vivo; outline: as §1
[8] = AUC (0 to 24 hrs) in Wistar rat at 1 mg/kg, iv by LC-MS/MS analysis; assay type: ADME, organism-based; parameters: time < 24 hr, dose 1 mg/kg, route intravenous; settings: Wistar, in vivo
Outline: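 Fasted male Wistar rats; compound in water for injection, given i.v. (2 mL/kg) or p.o. (10 mL/kg). Plasma exposure measured as AUC0-24hr.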

[9] = Clearance in Beagle dog at 1 mg/kg, iv by LC-MS/MS analysis; assay type: ADME, organism-based, Canis lupus familiaris; settings: in vivo
Cytochrome P450 2C9 = Cytochrome P450 2C9 (Homo sapiens, UniProt P11712); test: Inhibition of CYP2C9 (unknown origin); assay type: ADME
Chain of Cytochrome P450 2C9 (P11712 whole entry): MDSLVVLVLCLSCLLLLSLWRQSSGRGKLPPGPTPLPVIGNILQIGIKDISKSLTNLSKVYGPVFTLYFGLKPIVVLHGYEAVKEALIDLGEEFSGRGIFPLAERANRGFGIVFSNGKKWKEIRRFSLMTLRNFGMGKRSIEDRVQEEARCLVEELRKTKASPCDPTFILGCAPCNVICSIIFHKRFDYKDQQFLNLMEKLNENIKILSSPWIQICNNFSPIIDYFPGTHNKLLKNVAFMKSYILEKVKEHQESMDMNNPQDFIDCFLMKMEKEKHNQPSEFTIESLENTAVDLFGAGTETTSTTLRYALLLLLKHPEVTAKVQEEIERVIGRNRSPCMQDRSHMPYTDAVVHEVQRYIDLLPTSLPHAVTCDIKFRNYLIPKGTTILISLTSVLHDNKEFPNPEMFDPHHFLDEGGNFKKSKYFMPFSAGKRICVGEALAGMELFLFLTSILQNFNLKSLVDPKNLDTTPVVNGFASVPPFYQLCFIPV

[10] = Mutagenicity in Escherichia coli WP2 in presence of metabolic activation by Ames test; assay type: toxicity
Outline: (§2)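 Reverse-mutation test in Salmonella typhimurium TA1537, TA1535, TA98 and TA100 and in E. coli WP2 uvrA, run with and without metabolic activation.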

[11] = Volume of distribution in Beagle dog at 1 mg/kg, iv by LC-MS/MS analysis; assay type: ADME, organism-based, Canis lupus familiaris; settings: in vivo
[12] = Mutagenicity in Salmonella typhimurium TA1537 in absence of metabolic activation by Ames test; assay type: toxicity; settings: salmonella enterica subsp. enterica serovar typhimurium
[13] = Toxicity in Wistar rat up to 100 mg/kg, po by Irwin's test; assay type: organism-based; settings: in vivo
Outline: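 CNS safety was screened with a modified Irwin's test at oral doses up to 100 mg/kg.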

[14] = Mutagenicity in Escherichia coli WP2 in absence of metabolic activation by Ames test; assay type: toxicity; outline: as §2

For `Cl.Cl.O=C(CN1CCOCC1)Nc1ccc(OC2CCN(C3CCC3)CC2)cc1`, the pKa [1] was 4.9, the Vd [2] was 5 L/kg and the Activity (PBL) was “Non-Toxic”. For the same compound, the remaining at 0.5 h [3] was 13%, the Activity [4] was “Non-Toxic” and the remaining at 0.5 h [5] was less than 5%. The AUC(0-t) [6] was 1120 ng·h/mL, the Activity [7] was “Non-Toxic” and the AUC(0-t) at 24 h [8] was 263 ng·h/mL. The clearance [9] was 36 mL/min/kg, the IC50 (Cytochrome P450 2C9) was greater than 45 µM and the Activity [10] was “Non-Toxic”. The Vd [11] was 5.2 L/kg, the Activity [12] was “Non-Toxic” and the Activity [13] was “Non-Toxic”. For the same compound, the Activity [14] was “Non-Toxic”.
